Results on 4 compounds are retold here after ChEMBL document CHEMBL1156778, “Synthesis and structure-activity studies of biphenyl analogues of the tuberculosis drug (6S)-2-nitro-6-{[4-(trifluoromethoxy)benzyl]oxy}-6,7-dihydro-5H-imidazo[2,1-b][1,3]oxazine (PA-824)” (J Med Chem, 2010).

Usually MIC stands for the lowest concentration found to suppress growth. For orientation: IC50 means the point on the concentration scale where inhibition reaches its midpoint.

In brackets after ≈: the same amount, converted by molar mass. Where only a bound is given, the exact number is not on record here.

The test system of data set [1] is Mycobacterium tuberculosis. The experiment in a line: Antitubercular activity against Mycobacterium tuberculosis H37Rv infected in BALB/c mouse measured per mouse at 100 mg/kg, po daily for 5 days a week for 3 weeks. The data set is classed as functional.
Data set [2] concerns Mycobacterium tuberculosis. In words: Antitubercular activity against Mycobacterium tuberculosis H37Rv in aerobic condition after 7 days by microplate alamar blue assay. The class given is functional. The conditions noted are these: 168 h. An outline of the steps:
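M. tuberculosis H37Rv, replicating culture; 8-day microplate assay with Alamar blue added on day 7 to read growth. […] Mean of at least two independent determinations ± SD.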
Background: The colour change of resazurin is a common sign of viable cells or microbes.

The test system of data set [3] is Mycobacterium tuberculosis. The experiment in a line: Antitubercular activity against Mycobacterium tuberculosis H37Rv in anaerobic condition after 7 days by low oxygen recovery assay. The conditions noted are these: 168 h. The data set is classed as functional.
The test system of the next data set is Vero. The experiment in a line: Cytotoxicity against african green monkey Vero cells after 72 hrs by MTS assay. The class given is cell-based. As to conditions: Chlorocebus sabaeus. An outline of the steps: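 VERO cells (CCL-81), 72 h exposure, tetrazolium dye read-out.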
Data set [4] can be described thus: Metabolic stability in pooled human liver microsomes assessed as compound remaining after 1 hr by LC-MS-MS. The data set is classed as ADME, Microsome. As to conditions: read-out: Stability. An outline of the steps: (§1)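 Test compound at 1 μM with pooled CD-1 mouse or human liver microsomes (0.5 mg/mL protein) and NADPH-regenerating system (3.3 mM MgCl2, 3.3 mM G6P, 0.4 U/mL G6PD, 1.3 mM NADP+) in 75 mM phosphate, pH 7.4, 0.5% DMSO, 37 °C. Stopped at 0 and 60 min with MeCN containing metoprolol internal standard. LC-MS/MS (ESI, SRM), duplicates. % remaining = 100 × mean peak-area ratio at 60 min / at 0 min.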
A general note: Liver microsomes are vesicles of endoplasmic reticulum, rich in cytochrome P450 enzymes.

For data set [5], the system named is Mycobacterium tuberculosis. In words: Antitubercular activity against Mycobacterium tuberculosis H37Rv infected in BALB/c mouse assessed as ratio of lung CFU for compound to lung CFU for PA-824 at 100 mg/kg, po daily for 5 days a week for 3 weeks. The class given is functional.
Data set [6] is described as follows: Metabolic stability in pooled CD1 mouse liver microsomes assessed as compound remaining after 1 hr by LC-MS-MS. The class given is ADME, Microsome. As to conditions: read-out: Stability. An outline of the steps: as §1

With `O=[N+]([O-])c1cn2c(n1)OC[C@@H](OCc1ccc(-c3ccccc3OCCCO)cc1)C2`, the CFU in data set [1] stood at 1100000. Moreover, the minimum inhibitory concentration (MIC) in data set [2] was found to be 0.34 µM (≈ 0.145 µg/mL); in data set [3], 2.7 µM (≈ 1.15 µg/mL). The same compound gave an IC50 in the data set on Vero of over 125 µM. Also, the remaining at 1 h in data set [4] came to 59%; in data set [6], 21%. Also, in data set [5], the “fold change (FC)” value is under 0.01.

In data set [1], `COc1cccc(F)c1-c1ccc(CO[C@@H]2COc3nc([N+](=O)[O-])cn3C2)cc1` returned a CFU of 1100000. The MIC stood at 0.13 µM (≈ 0.0519 µg/mL) in data set [2] and 0.81 µM (≈ 0.323 µg/mL) in data set [3]. For the same compound, in the data set with Vero, the IC50 is over 125 µM. Also, the figures for the remaining at 1 h in data set [4] and in data set [6] were 91% and 0%, respectively. For the same compound, in data set [5], the “fold change (FC)” value came out at 0.07.

For `O=[N+]([O-])c1cn2c(n1)OC[C@@H](OCc1ccc(-c3ccc(OCCCN4CCOCC4)cc3)cc1)C2`, in data set [1], the CFU was 310000. Also, the MIC in data set [2] is 0.097 µM (≈ 0.048 µg/mL); in data set [3], 1 µM (≈ 0.495 µg/mL). The compound further displayed a concentration for half-maximal inhibition (IC50) in the data set on Vero of over 125 µM. For the same compound, the remaining at 1 h in data set [4] was found to be 11%; in data set [6] it was 14%. Moreover, the “fold change (FC)” value in data set [5] is listed as 0.05.

In turn, `O=[N+]([O-])c1cn2c(n1)OC[C@@H](OCc1ccc(-c3cccc(OCc4ccccc4)c3)cc1)C2` showed a CFU in data set [1] of 120000. Further, the MIC in data set [2] was found to be 0.12 µM (≈ 0.0549 µg/mL); in data set [3] it was 0.88 µM (≈ 0.403 µg/mL). For the same compound, the IC50 with Vero was over 125 µM. Besides, the values for the remaining at 1 h in data set [4] and in data set [6] were 64% and 50%, respectively. Besides, the “fold change (FC)” value in data set [5] stood at 0.66.
